Results from article PMC3945061 (Pain, 2013).

What was measured:
[1] = tested on: DRG neurons from Mrg KO mice; assay: Calcium imaging, DRG neurons from Mrg KO mice; format: cell-based, mouse; conditions: capsaicin 0.5 μM, positive control, after JHU58
Method in brief: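 Mrg KO mice: 845 kb chromosome 7 deletion covering 12 Mrg genes incl. MrgC11, backcrossed to C57BL/6 at least five generations. DRGs from 3–4-week-old mice were enzyme-dissociated at 37°C, plated on poly-D-lysine/laminin coverslips, and used within 24 h. Fura-2 AM loading for 30 min in the dark at room temperature; 340/380 nm ratio imaging; bath drug application; experimenter blinded to genotype.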

pain / nociception = conditions: cited from earlier work
rats (lower limbs) = assay: Motor paralysis after intrathecal injection; format: in vivo, rat; conditions: intrathecal lidocaine 400 μg/20 μl
[2] = tested on: SNL rats (mechanical hypersensitivity); assay: Paw withdrawal threshold; format: in vivo, rat; conditions: intrathecal FMRFamide 2 mM, 10 μl, n=7, 30 and 60 minutes
Method in brief: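 Male Sprague-Dawley rats (200–350 g) had the left L5 spinal nerve ligated with 6-0 silk and cut distally. They were tested 4–5 weeks later via an intrathecal PE-10 catheter inserted through the atlanto-occipital membrane, with compound diluted in saline. Ipsilateral plantar PWT was measured by the up-down method (von Frey 0.38–13.1 g, 4–6 s) using the Dixon formula. Tests ran in the morning, blinded.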

COc1cc(CNC(=O)CCCC/C=C/C(C)C)ccc1O [capsaicin]
DRG neurons from Mrg KO mice with an increase in [Ca2+]i [1]: 32%
Effect on pain, peripheral versus central application (pain / nociception; capsaicin): induces burning pain in the periphery, but it inhibits pain when applied centrally

CCN(CC)CC(=O)Nc1c(C)cccc1C [lidocaine]
Motor paralysis of the lower limbs (rats (lower limbs)): temporary motor paralysis of the lower limbs

FMRFamide
Mechanical hypersensitivity, ipsilateral PWT [2]: inhibited mechanical hypersensitivity in the ipsilateral hindpaw of SNL rats

γ^2-MSH
Effect on nociception (acute and inflammatory pain models) (pain / nociception; systemic and intrathecal injections): produce pronociceptive effects in acute pain models and contribute to heat hyperalgesia in an inflammatory pain model
